# Assay results published in ChEMBL document CHEMBL4513216, “Probing the Open Global Health Chemical Diversity Library for Multistage-Active Starting Points for Next-Generation Antimalarials” (ACS Infect Dis, 2020).
# Assay: Toxicity liver stage against HepG2, at 10uM
# Type: cell-based
# Design: test concentration 10 uM, cell line HepG2-A16-CD81EGFP
# Details: human, HepG2-A16-CD81EGFP cells; read-out: INHIBITION
# In short: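 Uninfected HepG2-A16-CD81EGFP cells, 3 × 10^3 per well, 1536-well, plated on prespotted compound at 10 μM final, parasite-free screening media added to match infected plates; puromycin 10 μM positive, DMSO 0.5% negative; run in parallel with 48 h PbLuc assay at 37 °C, 5% CO2; viability by CellTiter-Glo luminescence, normalized to controls.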
row,SMILES,cytotoxicity at 10 µM [%]
1,Cc1cc(C)cc(CN2CCN(C(=O)CCc3n[nH]c(C)n3)CC2=O)c1,0.108
2,CN(C)CC(=O)N1C[C@@H](Oc2ccccn2)[C@H]2OCCC[C@H]21,9.11
3,Cc1nnsc1CNC(=O)Nc1cccc(N2CCN(C)C2=O)c1,-3.97
4,O=C(C(CNCc1ccccn1)c1ccccc1)N1CCOCC1 (stereo unspecified),0.983
5,NS(=O)(=O)Cc1ccc(CNc2cncc(-n3cccn3)n2)cc1,6.1
6,Cc1ccc(C)c(NC(=O)Cc2c(C)nc3c(c2C)c(=O)[nH]n3C)c1,15.4
7,Cn1cnnc1C1CCCN(C(=O)NCc2ccccn2)C1 (stereo unspecified),2.83
8,CN(C)S(=O)(=O)Nc1ccc(-n2nccc2C(F)(F)F)cc1,5.65
9,CCCNC(=O)c1cc(Br)cc(S(=O)(=O)N2CCOCC2)c1F,-5.12
10,Cc1nn(-c2ccccc2)c(C)c1-c1ccnc(N2CCCNCC2)n1,-9.5
11,CC(C)(CN1CCC2(CCOCC2)CC1)N1CCOCC1,-148
12,CN(C)C(=O)c1ccc2c(c1)N(C)C(CC(=O)NCCC(C)(C)C)CO2 (stereo unspecified),-0.8
13,CCc1cc(N2CCC(NC(=O)CCC3CCCO3)CC2)ncn1 (stereo unspecified),8.31
14,CC(C)c1noc([C@@H]2C[C@H](NS(=O)(=O)Cc3ccccc3)CN2C)n1,-2.1
15,O=C(N1CCCC1)N1Cc2nccn2CC(Cn2ncccc2=O)C1 (stereo unspecified),3.39
16,Cc1noc(C)c1-c1cncc(C2CCCN2Cc2ccncc2)n1 (stereo unspecified),-7.98
17,CN1CCN(c2cccc(Cl)c2CNCCS(C)(=O)=O)CC1,-0.641
18,CCC(=O)N1CCN(c2cc(N(C)C)cnn2)CC1,2
19,Cc1nnsc1C(=O)N1CCC2(CC1)c1nc[nH]c1CCN2CC(C)C,26.3
20,Cn1cnc(S(=O)(=O)N2CCCn3cnc(CN4CCCC4)c3C2)c1,1.27
21,Cc1cccnc1NC(=O)NCc1ccc(N2CCNC(=O)C2)cc1,-8.85
22,CNS(=O)(=O)c1ccc(CN2CCCN(CC(C)C)CC2)cc1,4.03
23,CC(NC(=O)Cn1ccc(=O)n(C)c1=O)c1cc(F)ccc1F (stereo unspecified),-4.64

row,SMILES,cytotoxicity at 10 µM [%]
1,CC(NC(=O)NCCCn1cccn1)c1cccnc1 (stereo unspecified),23.1
2,CCOCC1CN(Cc2ccco2)Cc2ccnn2C1 (stereo unspecified),-149
3,OC(CNc1ncnc2c1CCNCC2)C(F)(F)F (stereo unspecified),-4.92
4,CN(C)c1cc2c(nn1)CCN(C(=O)Cc1ccc3c(c1)CCC3)C2,-5.98
5,Cc1csc(N2CCCN(C(=O)c3csc(C)n3)CC2)n1,-3.96
6,CC(=O)Nc1ccc(C(=O)N(C)Cc2cccc(F)c2)s1,2.82
7,Cn1ccnc1SCC(=O)NCc1ccc2c(c1)CCC(=O)N2,7.66
8,CN(CCC#N)C(=O)C(C)(C)Oc1ccc(C(N)=O)cc1,0.676
9,Cc1nnc(CN(C)CC(=O)N2CCCC(C)CC2)n1C (stereo unspecified),10.6
10,Cc1nn(C)cc1CN1C[C@H]2CC[C@@H](C1)N(Cc1c(C)noc1C)C2=O,5.9
11,CCn1cc(NC(=O)NCC(O)c2ccccc2)cn1 (stereo unspecified),-1.14
12,Cc1cnc(NC(=O)N2CCCC2)s1,-13.6
13,N#Cc1nccnc1N1CCC(C(O)c2cccs2)CC1 (stereo unspecified),-38
14,O=C(CN(Cc1ccccc1)CC1CCOCC1)Nc1nccs1,-13.5
15,CCN1CCN(C2(C(=O)NC3CCCC3)Cc3ccccc3C2)CC1,-13.8
16,Cn1c(SCc2noc(C(C)(C)C)n2)nnc1C1CCS(=O)(=O)C1 (stereo unspecified),8.32
17,Cc1cnn(C2CCCN(C(=O)CCc3cnn(C)c3)C2)c1 (stereo unspecified),-11.1
18,Cc1ccc(Oc2ncccc2C(=O)N(C)CC2OCCO2)c(C)c1,3.54
19,CO[C@@H]1CO[C@@]2(CCCN(C(=O)C3CC=CC3)C2)C1,-105
20,CCc1ncc(C(=O)N2CCn3c(CC)nnc3C2)s1,1.03
21,CC(=O)Nc1nc(C(=O)NCc2ccc(OC(C)C)nc2)cs1,-2.45
22,CN(Cc1ccsc1)C(=O)Nc1ccc(=O)n(C)c1,6.26
23,COCC1CC2(CCN(C(=O)c3occc3C)CC2)CO1 (stereo unspecified),0.982

row,SMILES,cytotoxicity at 10 µM [%]
1,Cc1nnc([C@H]2C[C@@H]3CCN(Cc4ccc(C)o4)C[C@H]3O2)[nH]1,-2.1
2,CN(CCc1ccccc1)c1cnn(C)c(=O)c1Br,-7.22
3,Cc1nccc(N[C@H]2CN(C(=O)CCN3CCCC3=O)C[C@@H]2C(C)C)n1,-6.3
4,CN1C[C@@H](c2cccc(F)c2)[C@H]2[C@H]1CCCCCN2C(=O)C1CC1,4.21
5,Cc1cc(NCCO)nc(N2CCCC2)c1C#N,-7.02
6,CN1CCCC(CNS(=O)(=O)N2CCc3ccccc3C2)C1 (stereo unspecified),-4.32
7,CCCC(C#N)NC(=O)c1sccc1CC (stereo unspecified),12.7
8,COC(=O)c1cc(OC)c(OC)cc1N(C)S(C)(=O)=O,7.43
9,O=C(Cn1nnc(-c2ccc(F)cc2)n1)N1CCOCC(O)C1 (stereo unspecified),10.9
10,Cc1nc(N2CCC(C)CC2)ncc1-c1cc(O)nc(N2CCCC2)n1,9.82
11,COCCN(C)C(C(=O)O)c1ccc2ccccc2c1 (stereo unspecified),3.54
12,CCC(CC)CN1CCCn2nc(CNC(=O)COC)cc2C1,2.66
13,CCC(=O)N1CCC(n2cc(C(C)(C)O)nn2)CC1,3.92
14,CC(NCc1cccc2c1OCCO2)c1cc2c(cc1Br)OCCO2 (stereo unspecified),3.6
15,CC1COCCN1C(=O)c1cccc(OCc2cscn2)c1 (stereo unspecified),-9.93
16,COc1c(Br)cccc1CCNC(=O)c1csnn1,-2.5
17,COCC(=O)N1CCC(C(=O)Nc2ccc(C(C)=O)cc2)CC1,1.73
18,CC(=O)N1CCCC1c1nnn2cc(NCc3cccnc3)ccc12 (stereo unspecified),17.1
19,O=C(Cc1ccccn1)N1CCc2nc(-c3cnccn3)nc(O)c2C1,2.83
20,CCN(CC)C(=O)C1CCN(c2ccc(Cl)cc2C#N)CC1,12.2
21,O=C(O)CC(CC(=O)NCCc1cccs1)c1cccs1 (stereo unspecified),-11.4
22,COCc1nc2ncc3c(=O)n(-c4ccc(C(C)=O)cc4)ccc3n2n1,-7.03
23,O=C(O)[C@]12CCCN(Cc3ccncc3)[C@@H]1CCN(c1cnccn1)C2,20.4

row,SMILES,cytotoxicity at 10 µM [%]
1,CNc1cc(CNC(=O)c2ccccc2OC)nc(-c2ccncc2)n1,-13.7
2,Cc1cccc(CN(Cc2ccccc2)Cc2nccs2)n1,12.4
3,CC(=O)Nc1ccc2c(c1)C1(CCOCC1)C(=O)N2c1ccsc1,5.56
4,COC(=O)NCc1cc2n(n1)CCCN(C(C)=O)C2,-2.26
5,Cc1cncc(C(=O)N2CCC(Cn3cc(-c4ccsc4)nn3)CC2)c1,-6.69
6,CCOCC(O)CN1CCN(C(=O)c2cccc3[nH]ncc23)CC1 (stereo unspecified),-12.8
7,CCCOC1CCCN(C(=O)c2cnc(-c3csc(C)n3)nc2O)C1 (stereo unspecified),-1.97
8,CCOCCN1CCN(Cc2nc(C)no2)CC1CC (stereo unspecified),13.1
9,O=C(c1cccc(NCCO)c1)N1CCOCC1,-11
10,Cc1ccc2c(c1)c(CNC(C)Cn1nc(C)cc1C)nn2C (stereo unspecified),-10.5
11,Fc1ccc(NCc2ccncc2)c(OC(F)F)c1,10.5
12,Cc1n[nH]c(CN2CCN(CC3CC3)[C@@H]3CS(=O)(=O)C[C@@H]32)n1,-15.8
13,COCC1CN(C(=O)C2=CCCCC2)Cc2cnn(CC3CC3)c21 (stereo unspecified),3.46
14,COCC(C)N(C)C(=O)NC1CCN(S(C)(=O)=O)CC1 (stereo unspecified),5.36
15,Cc1nn(C)c(C)c1C1COCCN1c1ncnc2c(C)cccc12 (stereo unspecified),6.54
16,CCOC[C@@H]1CC[C@H]2[C@H](CCN2S(=O)(=O)c2ccc(F)cc2)O1,1.39
17,CO[C@H]1CCN(Cc2cnn(C)c2)[C@@H]2CN(Cc3cccnc3)C[C@H]12,-4.17
18,CCOCC1CN(Cc2cnn(C)c2)Cc2c1cnn2CC (stereo unspecified),-83.4
19,CCOCCC1(CNC(=O)c2ccsc2)CCC1,7.92
20,COc1ccccc1OC1CCN(Cc2cccnc2)CC1,-1.7
21,COc1ccccc1C(C)Nc1ncc(C(N)=O)cc1Cl (stereo unspecified),8.74
22,CC1CCN(CC(=O)N(Cc2ccccc2)Cc2nccs2)C1=O (stereo unspecified),-0.0342
23,c1ccc(CN2CCc3ncnc(C4CC4)c3CC2)nc1,-138

row,SMILES,cytotoxicity at 10 µM [%]
1,CCn1cnc2c(cnn2-c2cccc(C)c2C)c1=O,-17.9
2,COc1cc(C)ccc1OCc1nc(C(=O)N2CCCC2)co1,-42.5
3,COC(=O)NCC(=O)N1CCCCC1c1nc2cc(F)ccc2[nH]1 (stereo unspecified),-1.41
4,CC(=O)N[C@H]1CCN(c2nc(C)nc3c2c(C)nn3C)C1,4.61
5,CC(=O)N1C[C@H]2CC[C@@H](C1)N(S(=O)(=O)c1cc(F)ccc1C)C2,2.91
6,Cc1cc2ncn(C(=O)N3CCOCC3)c2cc1C,-1.45
7,CCS(=O)(=O)N1CC[C@]2(C[C@@H](OCC3CC3)CO2)C1,-15.6
8,COCCC1CCCCN1Cc1nc(Cc2cccc(F)c2)no1 (stereo unspecified),-142
9,CN(C)C(=O)[C@@H]1CCO[C@@H]2CCN(CCOCc3ccccc3)C[C@H]21,-0.902
10,CC(C)NC(=O)c1nn(C)c(NC(=O)Cc2ccccc2)c1F,-1.73
11,CN(C)C(=O)[C@H]1C[C@H]2[C@H](CCN2Cc2ccc3c(c2)OCO3)O1,2.36
12,Cc1csc(C(C#N)C(=O)NCc2cccnc2)n1 (stereo unspecified),9.6
13,O=C(c1ccc(N2CCCC2)nn1)N1CCc2ccccc21,2.6
14,O=C(c1cnn2c1OCCC2)N1CCN(C(=O)C2CCCO2)CC1 (stereo unspecified),-6.19
15,COCCOc1ccnc(-c2noc([C@@H]3CCCN3C)n2)c1,-7.18
16,CN1CCN(C(=O)Cn2ccc3c(Cl)cccc32)CC1,2.08
17,O=C(c1cncc(N2CCCC3(CCNCC3)CC2)n1)N1CCCCC1,-3.38
18,Cc1ccc(C(=O)N(C)CCCc2cnn(C)c2)cc1N1CCNC1=O,-4.39
19,CC(=O)c1nn(-c2ccccc2Cl)c(C)c1C(C)=O,6.33
